Experimental data: ChEMBL document CHEMBL1649165, “Activity profile in vitro of micafungin against Spanish clinical isolates of common and emerging species of yeasts and molds” (2009)
≈ marks a conversion by molar mass, not a printed value.

Tests used:
Format in all cases: functional
Candida metapsilosis = experiment: Antimicrobial activity against Candida metapsilosis by broth microdilution method; conditions: Lodderomyces metapsilosis
In short: (§1)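 Clinical isolates from human patients, tested by broth microdilution using the AFST-EUCAST reference procedure for fermentative yeasts. The MIC was read per that reference method.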

Pichia norvegensis = experiment: Antimicrobial activity against Candida norvegensis by broth microdilution method; in short: as §1
Lomentospora prolificans = experiment: Antimicrobial activity against Scedosporium prolificans by broth microdilution method
In short: (§2)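 Filamentous fungus clinical isolates tested by the AFST-EUCAST reference broth microdilution method for moulds. For echinocandins, the endpoint was the minimum effective concentration: the lowest drug concentration giving aberrant hyphal growth, read with an inverted microscope.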

Ustilago = experiment: Antimicrobial activity against Ustilago spp by broth microdilution method
Rhizopus arrhizus = experiment: Antimicrobial activity against Rhizopus oryzae by broth microdilution method; in short: as §2
Aspergillus ochraceus = experiment: Antimicrobial activity against Aspergillus ochraceus by broth microdilution method
In short: (§3)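 Clinical mould isolates, tested by broth microdilution using the AFST-EUCAST reference method for filamentous fungi. For echinocandins, the endpoint was the minimum effective concentration: the lowest drug concentration giving aberrant hyphal growth, read with an inverted microscope.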

Aspergillus fumigatus = experiment: Antimicrobial activity against Aspergillus fumigatus by broth microdilution method; in short: as §3
Aspergillus glaucus = experiment: Antimicrobial activity against Aspergillus glaucus by broth microdilution method; in short: as §3
Candida tropicalis = experiment: Antimicrobial activity against Candida tropicalis by broth microdilution method; in short: as §1
Trichoderma = experiment: Antimicrobial activity against Trichoderma spp. by broth microdilution method; in short: as §2
Saccharomyces cerevisiae = experiment: Antimicrobial activity against Saccharomyces cerevisiae by broth microdilution method
Exophiala jeanselmei = experiment: Antimicrobial activity against Exophiala jeanselmei by broth microdilution method
Aspergillus sclerotiorum = experiment: Antimicrobial activity against Aspergillus sclerotiorum by broth microdilution method; in short: as §3
[Candida] zeylanoides = Antimicrobial activity against Candida zeylanoides by broth microdilution method; conditions: Dujonia zeylanoides; in short: as §1
Acremonium sp. = experiment: Antimicrobial activity against Acremonium sp.by broth microdilution method; in short: as §3
Lichtheimia corymbifera = experiment: Antimicrobial activity against Mycocladus corymbiferus by broth microdilution method; in short: as §2
Yarrowia lipolytica = experiment: Antimicrobial activity against Yarrowia lipolytica by broth microdilution method
Wickerhamomyces anomalus = experiment: Antimicrobial activity against Candida pelliculosa by broth microdilution method; conditions: Hansenula anomala; in short: as §1
Geotrichum candidum = experiment: Antimicrobial activity against Galactomyces geotrichum by broth microdilution method
[Candida] inconspicua = Antimicrobial activity against Candida inconspicua by broth microdilution method; conditions: Pichia inconspicua; in short: as §1
Trichosporon domesticum = experiment: Antimicrobial activity against Trichosporon mycotoxinivorans by broth microdilution method; conditions: Apiotrichum domesticum
In short: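 Spanish human clinical isolates were tested as nonfermentative yeasts by broth microdilution. The method strictly followed the EUCAST recommendations, with a minor modification to improve growth, and the read-out was the MIC.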

Trichosporon jirovecii = experiment: Antimicrobial activity against Trichosporon jirovecii by broth microdilution method; conditions: Cutaneotrichosporon jirovecii
In short: (§4)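 Nonfermentative yeast clinical isolates (Rhodotorula, Trichosporon) tested by broth microdilution. The EUCAST yeast recommendations were followed strictly, with one minor modification to improve growth. MIC was read as the endpoint.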

[1] = system: Cryptococcus deneoformans; experiment: Antimicrobial activity against Cryptococcus neoformans var. neoformans by broth microdilution method
In short: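 Clinical isolates of nonfermentative yeasts, tested by broth microdilution following EUCAST recommendations. The only change from that method was a minor modification to improve growth.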

[2] = system: Kazachstania pintolopesii; experiment: Antimicrobial activity against Candida pintolopesii by broth microdilution method; conditions: Arxiozyma pintolopesii; in short: as §1
Scytalidium hyalinum = experiment: Antimicrobial activity against Scytalidium hyalinum by broth microdilution method; conditions: Neoscytalidium hyalinum; in short: as §2
Aspergillus sydowii = experiment: Antimicrobial activity against Aspergillus sydowii by broth microdilution method; in short: as §3
Kluyveromyces marxianus = experiment: Antimicrobial activity against Candida kefyr by broth microdilution method; in short: as §1
[3] = system: Meyerozyma guilliermondii; experiment: Antimicrobial activity against Candida guilliermondii by broth microdilution method; in short: as §1
[4] = Antimicrobial activity against Hormographiella aspergillata by broth microdilution method; conditions: Coprinopsis cinerea; in short: as §2
Hortaea werneckii = experiment: Antimicrobial activity against Hortaea werneckii by broth microdilution method
Candida albicans = experiment: Antimicrobial activity against Candida albicans by broth microdilution method; in short: as §1
Trichosporon inkin = experiment: Antimicrobial activity against Trichosporon inkin by broth microdilution method; in short: as §4
Fusarium proliferatum = experiment: Antimicrobial activity against Fusarium proliferatum by broth microdilution method; in short: as §3
Penicillium = experiment: Antimicrobial activity against Penicillium spp. by broth microdilution method; in short: as §2
Nakaseomyces glabratus = experiment: Antimicrobial activity against Candida glabrata by broth microdilution method; in short: as §1
[5] = system: Cladophialophora bantiana; experiment: Antimicrobial activity against Cladophialophora bantiana by broth microdilution method; in short: as §3
Candida orthopsilosis = experiment: Antimicrobial activity against Candida orthopsilosis by broth microdilution method; conditions: Lodderomyces orthopsilosis; in short: as §1
Phialemonium curvatum = experiment: Antimicrobial activity against Phialemonium curvatum by broth microdilution method; conditions: Thyridium curvatum; in short: as §2
Torulaspora delbrueckii = experiment: Antimicrobial activity against Candida coliculosa by broth microdilution method; in short: as §1

Compound: CC[C@H](C)C[C@H](C)CCCCCCCCC(=O)N[C@H]1C[C@@H](O)[C@@H](NCCN)NC(=O)[C@@H]2[C@@H](O)CCN2C(=O)[C@H]([C@H](O)CCN)NC(=O)[C@H]([C@H](O)[C@@H](O)c2ccc(O)cc2)NC(=O)[C@@H]2C[C@@H](O)CN2C(=O)[C@H]([C@@H](C)O)NC1=O [CASPOFUNGIN]
- MIC50 (Candida metapsilosis): 0.06 µg/mL (≈ 0.0549 µM)
- MIC90 (Candida metapsilosis): 0.5 µg/mL (≈ 0.457 µM)
- MIC50 (Pichia norvegensis): 0.06 µg/mL (≈ 0.0549 µM)
- MIC90 (Pichia norvegensis): 0.5 µg/mL (≈ 0.457 µM)
- MIC50 (Lomentospora prolificans): 8 µg/mL (≈ 7.32 µM)
- MIC90 (Lomentospora prolificans): > 16 µg/mL
- MIC50 (Ustilago): > 16 µg/mL
- MIC90 (Ustilago): > 16 µg/mL
- MIC50 (Rhizopus arrhizus): > 16 µg/mL
- MIC90 (Rhizopus arrhizus): > 16 µg/mL
- MIC50 (Aspergillus ochraceus): 0.12 µg/mL (≈ 0.11 µM)
- MIC90 (Aspergillus ochraceus): 0.5 µg/mL (≈ 0.457 µM)
- MIC50 (Aspergillus fumigatus): 0.25 µg/mL (≈ 0.229 µM)
- MIC90 (Aspergillus fumigatus): 0.5 µg/mL (≈ 0.457 µM)
- MIC50 (Aspergillus glaucus): 0.12 µg/mL (≈ 0.11 µM)
- MIC90 (Aspergillus glaucus): 0.5 µg/mL (≈ 0.457 µM)
- MIC50 (Candida tropicalis): 0.12 µg/mL (≈ 0.11 µM)
- MIC90 (Candida tropicalis): 0.25 µg/mL (≈ 0.229 µM)
- MIC50 (Trichoderma): > 16 µg/mL
- MIC90 (Trichoderma): > 16 µg/mL
- MIC50 (Saccharomyces cerevisiae): 0.5 µg/mL (≈ 0.457 µM)
- MIC90 (Saccharomyces cerevisiae): 1 µg/mL (≈ 0.915 µM)
- MIC50 (Exophiala jeanselmei): 0.25 µg/mL (≈ 0.229 µM)
- MIC90 (Exophiala jeanselmei): 1 µg/mL (≈ 0.915 µM)
- MIC50 (Aspergillus sclerotiorum): 0.12 µg/mL (≈ 0.11 µM)
- MIC90 (Aspergillus sclerotiorum): 0.5 µg/mL (≈ 0.457 µM)
- MIC50 ([Candida] zeylanoides): 0.06 µg/mL (≈ 0.0549 µM)
- MIC90 ([Candida] zeylanoides): 0.5 µg/mL (≈ 0.457 µM)
- MIC50 (Acremonium sp.): 0.5 µg/mL (≈ 0.457 µM)
- MIC90 (Acremonium sp.): 1 µg/mL (≈ 0.915 µM)
- MIC50 (Lichtheimia corymbifera): > 16 µg/mL
- MIC90 (Lichtheimia corymbifera): > 16 µg/mL
- MIC50 (Yarrowia lipolytica): 0.5 µg/mL (≈ 0.457 µM)
- MIC90 (Yarrowia lipolytica): 1 µg/mL (≈ 0.915 µM)
- MIC50 (Wickerhamomyces anomalus): 0.06 µg/mL (≈ 0.0549 µM)
- MIC90 (Wickerhamomyces anomalus): 0.5 µg/mL (≈ 0.457 µM)
- MIC50 (Geotrichum candidum): > 16 µg/mL
- MIC90 (Geotrichum candidum): > 16 µg/mL
- MIC50 ([Candida] inconspicua): 0.06 µg/mL (≈ 0.0549 µM)
- MIC90 ([Candida] inconspicua): 0.5 µg/mL (≈ 0.457 µM)
- MIC50 (Trichosporon domesticum): > 16 µg/mL
- MIC90 (Trichosporon domesticum): > 16 µg/mL
- MIC50 (Trichosporon jirovecii): > 16 µg/mL
- MIC90 (Trichosporon jirovecii): > 16 µg/mL
- MIC50 [1]: > 16 µg/mL
- MIC90 [1]: > 16 µg/mL
- MIC50 [2]: 0.06 µg/mL (≈ 0.0549 µM)
- MIC90 [2]: 0.5 µg/mL (≈ 0.457 µM)
- MIC50 (Scytalidium hyalinum): 0.25 µg/mL (≈ 0.229 µM)
- MIC90 (Scytalidium hyalinum): 1 µg/mL (≈ 0.915 µM)
- MIC50 (Aspergillus sydowii): 0.25 µg/mL (≈ 0.229 µM)
- MIC90 (Aspergillus sydowii): 1 µg/mL (≈ 0.915 µM)
- MIC50 (Kluyveromyces marxianus): 0.06 µg/mL (≈ 0.0549 µM)
- MIC90 (Kluyveromyces marxianus): 0.12 µg/mL (≈ 0.11 µM)
- MIC50 [3]: 0.5 µg/mL (≈ 0.457 µM)
- MIC90 [3]: 1 µg/mL (≈ 0.915 µM)
- MIC50 [4]: > 16 µg/mL
- MIC90 [4]: > 16 µg/mL
- MIC50 (Hortaea werneckii): 0.25 µg/mL (≈ 0.229 µM)
- MIC90 (Hortaea werneckii): 1 µg/mL (≈ 0.915 µM)
- MIC50 (Candida albicans): 0.06 µg/mL (≈ 0.0549 µM)
- MIC90 (Candida albicans): 0.12 µg/mL (≈ 0.11 µM)
- MIC50 (Trichosporon inkin): > 16 µg/mL
- MIC90 (Trichosporon inkin): > 16 µg/mL
- MIC50 (Fusarium proliferatum): > 16 µg/mL
- MIC90 (Fusarium proliferatum): > 16 µg/mL
- MIC50 (Penicillium): 0.25 µg/mL (≈ 0.229 µM)
- MIC90 (Penicillium): 8 µg/mL (≈ 7.32 µM)
- MIC50 (Nakaseomyces glabratus): 0.12 µg/mL (≈ 0.11 µM)
- MIC90 (Nakaseomyces glabratus): 0.25 µg/mL (≈ 0.229 µM)
- MIC50 [5]: 0.25 µg/mL (≈ 0.229 µM)
- MIC90 [5]: 1 µg/mL (≈ 0.915 µM)
- MIC50 (Candida orthopsilosis): 0.06 µg/mL (≈ 0.0549 µM)
- MIC90 (Candida orthopsilosis): 0.5 µg/mL (≈ 0.457 µM)
- MIC50 (Phialemonium curvatum): > 16 µg/mL
- MIC90 (Phialemonium curvatum): > 16 µg/mL
- MIC50 (Torulaspora delbrueckii): 0.06 µg/mL (≈ 0.0549 µM)
- MIC90 (Torulaspora delbrueckii): 0.5 µg/mL (≈ 0.457 µM)
